Data from the RNAGym collection of RNA variant scans (doi:10.1126/science.aae0568).
Variants at the floor of the assay were thinned out.

B1: tRNA (parent)
chain: GUUCCGUUGGCGUAAUGGUAACGCGUCUCCCUCCUAAGGAGAAGACUGCGGGUUCGAGUCCCGUACGGAACG

Variants of: B1
Assay: yeast fitness relative to wild type (ratio to wild type); higher = fitter; tRNA-Arg(CCU), competitive growth, 37 C, YPD
Summary of the method: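 Gene amplicons from the start population and from each of six end populations were read by 100-nucleotide paired-end sequencing. Those end populations came from pooled Saccharomyces cerevisiae strains carrying tRNA-Arg(CCU) gene variants at the native locus, competed in YPD at 37°C for 24 hours. Fitness relative to wild type was worked out from changes in genotype frequencies. Genotypes needed ≥ 100 starting reads, and estimates < 0.5 were set to 0.5.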

Variant	yeast fitness
A15U A20G A45U	≤ 0.5
A15U A45C C49U	0.618
A15U G18A A57U	≤ 0.5
A15G U16A A20G U28A C30A C33A A36U A69C	≤ 0.5
A15G G58C	0.949
A15G G58A	0.909
A15U G18C C29G	0.571
A15U G18C C55U A69C	≤ 0.5
A15G U28A C34G C46A A69G	≤ 0.5
A15U C27U G48C A69G A70U	≤ 0.5
A15G U47C A69C	0.754
A15U A20G C27U C66A	≤ 0.5
A15U A43G U47A	0.547
A15U C29G C31G C60U	0.675
A15U G18A C27G G56C G68C	≤ 0.5
A15U C31G C33U A37C A65U G67A	≤ 0.5
A15G G44C	0.785
A15U A37G A65C	≤ 0.5
A15G G44A C49U G50C A70G	≤ 0.5
A15G G52U	0.73
A15G G52C	0.568
A15G G52A	0.772
A15U C24G G68A	≤ 0.5
A15U C27A C62A A69U	≤ 0.5

Variant	yeast fitness
A15G U16A G38C C62G G68A	≤ 0.5
A15G G48A G58C	0.759
A15U C24A G25A U47C G52C C62U C66A A70C	≤ 0.5
A15U C22A A43G G51C	≤ 0.5
A15U C24G C34U U53C C55G C62A	≤ 0.5
A15U A36U G48C C66U	≤ 0.5
A15G U32A G38A A69U	≤ 0.5
A15U A45U G68C A70U	≤ 0.5
A15U A36G A37U A65U	≤ 0.5
A15U C24A	0.53
A15U C24U	0.627
A15U C24G	0.647
A15G U16C	0.927
A15G U16A	0.919
A15G U16C C29G G41A	0.599
A15G U54C C55G C61G A65U	≤ 0.5
A15G U35A G52A U59C C66A G67A	≤ 0.5
A15G G68C	0.648
A15G G68U	0.782
A15U C22G A69U	0.608
A15U A45U G68C	≤ 0.5
A15U C22G C31U A65U A69U	≤ 0.5
A15U C46A U53A A69G	≤ 0.5
A15U C24G C62U A69U	≤ 0.5

Variant	yeast fitness
A15U C61G	0.582
A15U C61A	0.571
A15U C61U	0.673
A15U C22A G23A C24A C46A A70G	≤ 0.5
A15G U54A C61U	0.57
A15G U32A G38A G52A C66U	≤ 0.5
A15U G25C A57G	≤ 0.5
A15U C31A C49G A65C	≤ 0.5
A15U A57U	0.666
A15U A36G G51C C55G	≤ 0.5
A15U A21C C49A	≤ 0.5
A15U C55A	0.503
A15U C55U	0.672
A15U C55G	0.604
A15U C24G A42C C66A	0.59
A15G U28G A42U G48A C61U	≤ 0.5
A15U C30G A36C C60A C61U	≤ 0.5
A15U A40U G52A A65C	≤ 0.5
A15U C31U G52A	0.576
A15U A20G G63C	0.555
A15U C33G C62G	0.602
A15U C27A U35C U54C U64C	≤ 0.5
A15U C60A	0.512
A15G U28A C34G C46A	0.501

Variant	yeast fitness
A15U C27U C49U	0.655
A15U C22A G23A C24A G56C	≤ 0.5
A15G U19C A37U	0.622
A15G G51A	0.668
A15G G44A G50C A70G	≤ 0.5
A15U G23C C29U G50A	0.616
A15U A36C G48C U59A C66U	≤ 0.5
A15U C22U C33G G50A	≤ 0.5
A15U C30G C34U C66U A70C	0.511
A15U A20C U32G	≤ 0.5
A15U C30A C31U A45C C55G	≤ 0.5
A15U C24G A65U	≤ 0.5
A15U C31A U54C	≤ 0.5
A15U C66G	0.671
A15U A20C G67U	0.605
A15U C27U U47C G68C	≤ 0.5
A15U A20G G41C C60U G67A	≤ 0.5
A15G U26G C30U A37C G39C C61G A69G	≤ 0.5
A15U C31U U35A A36C U53A	0.625
A15G G48C C61A	≤ 0.5
A15U G25C C61G	≤ 0.5
A15U C22G G52C A65C	≤ 0.5
A15U C27A A65C A69C	0.577
A15U G23C C33A G67C	≤ 0.5

Variant	yeast fitness
A15G U28C C30U A69U	0.633
A15U C30U C62U	0.572
A15U A21G G25C C33A A37U	0.554
A15U C22G G48C G63C A70C	≤ 0.5
A15G G48C A57U	0.511
A15U G23C G41A C49A	≤ 0.5
A15U C33G G50A	0.625
A15U A21G C24U C33U A40C A43C C49U C55U C61U	≤ 0.5
A15U C34A G39C A40C G56C C61G C62G G68C	0.533
A15G U19C A21G	0.656
A15G U28C U35A G38A C46G C62U	0.718
A15U A43U	0.826
A15U A43G	0.726
A15U C46G A70U	0.56
A15U G18A A40C A43C C46G A69C	≤ 0.5
A15U C22G C31G U32G	0.626
A15U C49U G56A C61G	≤ 0.5
A15G U26C G44A G50C A70G	≤ 0.5
A15U A20C G23A C30U	≤ 0.5
A15U C29A C34G	≤ 0.5
A15U A36G	0.665
A15U C34G A37G A40C	0.59
A15G U32G A43C	≤ 0.5
A15G G48A A65U	0.759

Variant	yeast fitness
A15U C31G U53A C55U G68U	≤ 0.5
A15G G41C C49G C55U C61A	0.638
A15U C22G	0.67
A15U C22U	0.743
A15U C22A	0.738
A15U C34U G41C A69G	≤ 0.5
A15U G25C C49G U59G	≤ 0.5
A15U G25C	0.583
A15G G41A U53G	≤ 0.5
A15U C24G A45G G52A U54A	≤ 0.5
A15U A36C A40U A65U	≤ 0.5
A15U A45U A69C	0.647
A15U G25A A36U	0.586
A15G U53G	0.61
A15G U53A	0.667
A15U C27A A43C	0.592
A15U A40G A65U	0.516
A15G U26A G41A U64A A70C	≤ 0.5
A15G G56C	0.651
A15U A21G C31G C49A	≤ 0.5
A15G U19A	1.13
A15U C27A C61G	≤ 0.5
A15U C27A C61U	≤ 0.5
A15U C22G A70C	≤ 0.5

Variant	yeast fitness
A15U A45G	0.732
A15U A45U	0.593
A15G U26G G41C A43C C66A	≤ 0.5
A15G G48C A69U	0.636
A15U C49G	0.671
A15U G25A G44C	0.566
A15U C22U G52A	0.596
A15U G23A A40C A57G C61U A65C	0.629
A15G U16C C34U G44C	≤ 0.5
A15U A40U	0.637
A15U A37U C49G A65G	≤ 0.5
A15G G50A G56A	0.552
A15U C24G U53A U64A	≤ 0.5
A15U C24G G63A	≤ 0.5
A15U A42C	0.787
A15U A37C A43U	0.514
A15G U16A U19C C30U G52C	≤ 0.5
A15G U26G A65C	0.632
A15U G17C A45U C49G	≤ 0.5
A15U A36G C55G G56A	0.535
A15U C22U G44C A65G	≤ 0.5
A15U G18A A37G G50A	≤ 0.5
A15U C24G G44C G58C G68U	≤ 0.5
